Molecular target: Sigma 2 receptor
Experiment: Binding affinity towards sigma 2 receptor site in rat liver membranes using [3H]DTG as radioligand in presence of (+)-pentazocine.
Format: cell membranes, Membrane
Outline: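 Male Sprague-Dawley rat liver crude P2 membranes, 35 μg protein, with 3 nM [3H]DTG plus 100 nM (+)-pentazocine to mask σ1 sites. Incubated in 50 mM Tris-HCl pH 8.0 for 120 min at 25 °C. Nonspecific binding defined with 5 μM DTG. Filtration, then scintillation counting. IC50 by nonlinear regression.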

Going from `O=C(Cc1ccc(Cl)cc1Cl)NC1CCN(Cc2ccccc2)CC1` to `O=C(Cc1ccc(Cl)c(Cl)c1)NC1CCN(Cc2ccccc2)CC1`, the Ki falls from 24.5 nM to 14.6 nM (1.7-fold). The second binds more tightly here.

`O=C(Cc1ccccc1[N+](=O)[O-])NC1CCN(Cc2ccccc2)CC1` and `O=C(Cc1ccccc1O)NC1CCN(Cc2ccccc2)CC1` are within 1.5-fold of each other in Ki: 493 nM for the first, 343 nM for the second.

First: O=C(Cc1cccc(F)c1)NC1CCN(Cc2ccccc2)CC1
Second: O=C(Cc1cccc(O)c1)NC1CCN(Cc2ccccc2)CC1
The Ki of the first is lower: 153 nM for the first, > 1000 nM for the second. The first binds more tightly here.

Going from `O=C(Cc1ccccc1C(F)(F)F)NC1CCN(Cc2ccccc2)CC1` to `O=C(Cc1ccccc1F)NC1CCN(Cc2ccccc2)CC1`, the Ki rises from 61.9 nM to 667 nM (11-fold).

`O=C(Cc1ccc([N+](=O)[O-])cc1)NC1CCN(Cc2ccccc2)CC1` and `O=C(Cc1cccc([N+](=O)[O-])c1)NC1CCN(Cc2ccccc2)CC1` are within 1.5-fold of each other in Ki: 105 nM for the first, 79.2 nM for the second.

`COc1ccc(OC)c(CC(=O)NC2CCN(Cc3ccccc3)CC2)c1` and `COc1ccc(CC(=O)NC2CCN(Cc3ccccc3)CC2)cc1OC` cannot be ordered by Ki: > 1000 nM for the first, > 1000 nM for the second.

Compared with `COc1ccc(CC(=O)NC2CCN(Cc3ccccc3)CC2)cc1`, `O=C(Cc1ccc(F)cc1)NC1CCN(Cc2ccccc2)CC1` is 7-fold lower in Ki: 483 nM for the first, 69.2 nM for the second. The second binds more tightly here.

First: O=C(Cc1ccc(F)c(F)c1)NC1CCN(Cc2ccccc2)CC1
Second: O=C(Cc1cc(F)ccc1F)NC1CCN(Cc2ccccc2)CC1
The Ki of the first is 2.4-fold lower: 53.5 nM for the first, 129 nM for the second.

Compared with `O=C(Cc1ccc(O)c(O)c1)NC1CCN(Cc2ccccc2)CC1`, `O=C(Cc1ccc(O)c(Cl)c1)NC1CCN(Cc2ccccc2)CC1` is lower in Ki: > 1000 nM for the first, 757 nM for the second.

First: COc1cccc(C(O)CNC2CCN(Cc3ccccc3)CC2)c1OC (centres undefined)
Second: COc1ccc(NC(=O)NC2CCN(Cc3ccccc3)CC2)c(OC)c1
The Ki of the first is 2.4-fold higher: 535 nM for the first, 227 nM for the second.

First: O=C(Cc1cc(F)cc(F)c1)NC1CCN(Cc2ccccc2)CC1
Second: O=C(Cc1ccc(F)cc1F)NC1CCN(Cc2ccccc2)CC1
The Ki of the first is 3.5-fold lower: 37.3 nM for the first, 130 nM for the second. The first binds more tightly here.

First: COc1cc(CC(=O)NC2CCN(Cc3ccccc3)CC2)cc(OC)c1
Second: COc1cccc(CC(=O)NC2CCN(Cc3ccccc3)CC2)c1
The Ki of the first is higher: > 1000 nM for the first, 326 nM for the second.

First: COc1ccccc1CC(=O)NC1CCN(Cc2ccccc2)CC1
Second: O=C(Cc1ccccc1Br)NC1CCN(Cc2ccccc2)CC1
The Ki of the first is higher: > 1000 nM for the first, 86.6 nM for the second. The second binds more tightly here.

First: O=C(Cc1ccc(Cl)cc1)NC1CCN(Cc2ccccc2)CC1
Second: O=C(Cc1ccc(O)cc1)NC1CCN(Cc2ccccc2)CC1
The Ki of the first is lower: 80.7 nM for the first, > 1000 nM for the second. The first binds more tightly here.

`O=C(Cc1ccc([N+](=O)[O-])cc1[N+](=O)[O-])NC1CCN(Cc2ccccc2)CC1` and `O=C(Cc1ccccc1Cl)NC1CCN(Cc2ccccc2)CC1` are within 1.5-fold of each other in Ki: 243 nM for the first, 174 nM for the second.

First: CSc1ccc(CC(=O)NC2CCN(Cc3ccccc3)CC2)cc1
Second: O=C(Cc1ccc(Br)cc1)NC1CCN(Cc2ccccc2)CC1
The Ki of the first is 3.5-fold higher: 83.3 nM for the first, 23.9 nM for the second.

Compared with `CSc1ccc(NC(=O)NC2CCN(Cc3ccccc3)CC2)cc1`, `Nc1ccc(CC(=O)NC2CCN(Cc3ccccc3)CC2)cc1` is higher in Ki: 80.5 nM for the first, > 1000 nM for the second. The first binds more tightly here.

Compared with `O=C(Cc1cccc(Cl)c1)NC1CCN(Cc2ccccc2)CC1`, `O=C(Cc1cccc(Br)c1)NC1CCN(Cc2ccccc2)CC1` is 2.4-fold lower in Ki: 36.9 nM for the first, 15.2 nM for the second. The second binds more tightly here.

Compared with `O=C(Cc1ccccc1)NC1CCN(Cc2ccccc2)CC1`, `O=C(Cc1cccc(C(F)(F)F)c1)NC1CCN(Cc2ccccc2)CC1` is 6.3-fold lower in Ki: 240 nM for the first, 37.8 nM for the second.

Compared with `O=C(Cc1c(Cl)cccc1Cl)NC1CCN(Cc2ccccc2)CC1`, `O=C(Cc1c(F)cccc1F)NC1CCN(Cc2ccccc2)CC1` is 2.9-fold higher in Ki: 70.8 nM for the first, 207 nM for the second.

Compared with `O=C(Cc1ccc(C(F)(F)F)cc1)NC1CCN(Cc2ccccc2)CC1`, `O=C(Cc1ccc2c(c1)OCO2)NC1CCN(Cc2ccccc2)CC1` is 5.4-fold higher in Ki: 53.4 nM for the first, 290 nM for the second.

Going from `COc1cc(CC(=O)NC2CCN(Cc3ccccc3)CC2)cc(OC)c1OC` to `OC(CCCN1CCC(O)(c2ccc(Cl)cc2)CC1)c1ccc(F)cc1` (centres undefined) [HYDROXYHALOPERIDOL], the Ki falls from > 1000 nM to 28.6 nM. The second binds more tightly here.

Reference: ChEMBL document CHEMBL1131000, “Synthesis and quantitative structure-activity relationships of N-(1-benzylpiperidin-4-yl)phenylacetamides and related analogues as potent and selective sigma1 receptor ligands” (J Med Chem, 1998)
